Sampled rows, rich in hits. Any-hit rate of the full collection: about 2.3%.
STAT3 blocker: IL-6 driven STAT3 reporter inhibitors, primary screen, U3A cells, luciferase, luminescence, MLSCN library; IL-6 STAT3-luciferase reporter; host cell line lacks STAT1; inhibition, % at 5.5 µM; 190,000 compounds, 0.89% hits;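 active = inhibition above the mean inhibition across all screened compounds plus 3 SD, cut at about 44% in these data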;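 note: 0% = DMSO only wells and 100% = 100 µM nifuroxazide control wells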
HSP90 refold inh: HSP90 inhibitors, primary screen, cell lysate, luminescence; Heat shock protein HSP 90 (rabbit reticulocyte lysate; luciferase refolding); 290,000 compounds, 0.91% hits; AID 1789, 2009; Rabbit reticulocyte lysate, luciferase refolding luminescence, 3 h; inhibition, % at 5.6 µM;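 active = inhibition above the screen-wide mean plus 3 SD, computed separately per campaign, cut at about 16% in these data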;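 note: 0% = DMSO wells and 100% = 60 µM geldanamycin wells; inhibitors lower the luminescence because luciferase stays unfolded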
PPC-1+TRAIL kill: compounds killing PPC-1 cancer cells with TRAIL present, primary screen, TRAIL potentiator project, ATPLite luminescence, uHTS. PPC-1 cells + TRAIL, ATPLite viability luminescence. cell killing (% activity), % at 4 µM or 5 µM. 220,000 compounds, 0.41% hits. AID 1443, 2008;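 active = cell killing above 50% in the first pass at 4 µM, then a duplicate retest at 5 µM averaging 50% or more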;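 note: plate controls were cells with TRAIL plus DMSO for no effect and medium-only wells lacking cells for full effect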
STAT3 act-1: IL-6 driven STAT3 reporter potentiators, primary screen, U3A cells, luciferase, luminescence, MLSCN library | IL-6 STAT3-luciferase reporter; 100% = signal with IL-6 EC80 alone | activation (% of control), % at 5.6 µM | AID 871, 2007 | 190,000 compounds, 0.91% hits;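 active = activation above the screen-wide mean of compound activation plus 3 SD, cut at about 130% in these data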;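 note: 0% = background luminescence of wells with medium and substrate only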
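Material: STAT3-luciferase reporter U3A cells. Controls: IL-6-treated wells, 100% activation. Read-out: % activation versus median of IL-6-stimulated wells. Probe or stimulus: IL-6 stimulus at 33 ng/mL final. Timing: compound 1 h, then IL-6 6 h at 37 °C. Signal: reporter luminescence signal.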
C8 TRAIL sens: viability loss with TRAIL in NB7+C8 cells, primary screen, TRAIL sensitizer project, cell-based, ATPlite luminescence; AID 624354, 2012; 360,000 compounds, 1% hits; inhibition (viability loss, TRAIL sensitization), % at 10 µM;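 active = compounds causing at least 50% loss of cell viability in the single-dose screen, relative to plate controls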
STAT1 inh: STAT1 signaling inhibitors, primary screen, cell-based, HTS, luciferase reporter; NIH 3T3 STAT1-luciferase reporter, IFN-gamma, luminescence; inhibition, % at 5.5 µM; 200,000 compounds, 0.35% hits;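 active = inhibition above a set limit, the mean inhibition across all tested compounds plus 3 SD, cut at about 34% in these data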;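 note: 0% = IFN-gamma with DMSO and 100% = IFN-gamma with 300 µM nifuroxazide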
STAT3 act-2: STAT3 reporter potentiators, retest of hits, confirmation, U3A cells, luciferase, luminescence; shares compounds with STAT3 act-1; IL-6 potentiation; U3A cells lack STAT1; 100 means same as IL-6 alone; potentiation (% of control), % at 5.7 µM; 1,200 compounds, 64% hits; AID 1267, 2008;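 active = percent activation of the STAT3 luciferase reporter above a set limit taken from the earlier primary screen, cut at about 130% in these data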;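 note: 0% = background signal of medium plus substrate and 100% = median of IL-6 with DMSO wells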
NFkB act STAT3ct: NF-kB reporter activators in human cells, counter-screen for STAT3 activator project | shares compounds with STAT3 act-1 | NF-kappaB reporter activation | activation (% of control), % at 5.7 µM | 1,200 compounds, 11% hits; in the data active = activation above about 120%;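 note: reporter induced by TNF-alpha stimulation; 100% = median of stimulated DMSO wells and 0% = no signal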
STAT1 act STAT3c: STAT1 reporter activators, IFN-gamma induced, counter-screen for STAT3 activator project, cell-based, NIH 3T3, luciferase luminescence. shares compounds with STAT3 act-1. NIH 3T3 STAT1-luciferase reporter. activation (% of control), % at 5.7 µM. 1,200 compounds, 13% hits. AID 1318, 2008;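 active = activation above the solvent-only control well mean plus 3 SD, set per screening run, cut at about 120% in these data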;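 note: 100% = IFN-gamma with DMSO median signal so 100% means no change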
Starred values were filed as active, the others as inactive; . = not tested or not shown.

SMILES	STAT3 blocker	HSP90 refold inh	PPC-1+TRAIL kill	STAT3 act-1	C8 TRAIL sens	STAT1 inh	STAT3 act-2	NFkB act STAT3ct	STAT1 act STAT3c
Cc1[nH]c2ccccc2c1Cc1nnc(SCC(N)=O)o1	-66	-1	-3	153*	7	11	103	100	96
Cc1ccc(C2=NNC(C(O)C(O)C(O)C(C)O)S2)cc1 (centres undefined)	-4	0	23	101	8	-23	.	.	.
CC1CCC2C(=O)N(c3cc(Cl)ccc3OC(=O)c3ccco3)C(=O)C2C1 (centres undefined)	.	0	.	.	-13	.	.	.	.
Clc1ccc(Nc2nc(-c3cccnc3)cs2)cc1	-104	-4	22	192*	5	-18	179*	122*	139*
COc1ccc(C(=O)Nc2cccc(NC(C)=O)c2)cc1	.	.	.	.	13	.	.	.	.
CC(C)Oc1ccc(C(=O)Nc2cccc(S(=O)(=O)N3CCCC3)c2)cc1	.	.	.	.	5	.	.	.	.
CCOc1ccccc1C1C2=C(COC2=O)Nc2cc3c(cc21)OCO3 (centres undefined)	-31	-4	18	141*	2	-11	103	131*	94
CCOC(=O)c1c(C)[nH]c(C(=O)OCC(=O)Nc2cc(Cl)ccc2OC)c1C	-55	6	19	148*	-15	3	123	104	96
COc1cccc(C(=O)N2CCN(Cc3nc(-c4ccoc4)oc3C)CC2)c1	.	.	.	.	-15	.	.	.	.
CCOC(=O)CN1C=C(c2ccc3ccccc3n2)C(C[N+](=O)[O-])c2ccccc21 (centres undefined)	-59	0	-6	157*	4	0	136*	108	104
COc1ccccc1/C=C1\SC(=S)N(CCC(=O)N2CCN(C)CC2)C1=O	.	2	.	.	12	.	.	.	.
Oc1ccccc1-c1nnc(SCCN2CCOCC2)n1Cc1ccccc1	-80	0	-5	168*	18	1	147*	106	105
O=C(N/N=C/c1cccs1)c1cc(-c2ccncc2)nc2ccccc12	-40	-4	-10	138*	-25	-9	102	125*	106
COc1ccccc1/C=N/Nc1cc(C)nc2ccc(C)cc12	.	1	.	.	2	.	.	.	.
CCNC(=S)NNC(=O)c1csc2c1CCCC2	24	0	15	84	-21	8	.	.	.
O=C(NC(=S)Nc1nc2c(ccc3ccccc32)s1)c1cccs1	-47	0	0	140*	8	0	142*	100	80
O=c1c2[nH]c3ccc(F)cc3c2ncn1Cc1ccncc1	.	2	3	.	19	.	.	.	.
CN(c1ccccc1)S(=O)(=O)c1cccc(NC(=O)CN2CCCc3ccccc32)c1	.	4	8	.	-3	.	.	.	.
COC(=O)/C(=C/Nc1cccc2ccccc12)[N+](=O)[O-]	-77	7	-2	173*	-2	11	135*	108	99
CCc1c(C)sc(NC(=O)c2ccco2)c1C(=O)N1CCOCC1	-42	0	7	138*	0	-4	99	109	103
CC(C)CCn1cnc2c(NCc3ccccc3)ncnc21	-4	5	16	103	2	-3	.	.	.
Cc1ccccc1N1CCN(CC(=O)Nc2nc(C)c(C(=O)N(C)C)s2)CC1	.	1	.	.	-2	.	.	.	.
CC1CC(C)CN(C(=O)CCn2c(=O)oc3ccccc32)C1 (centres undefined)	.	-2	.	.	9	.	.	.	.
O=C(Nc1ccc2c(c1)oc1ccc(S(=O)(=O)N3CCCC3)cc12)C1CC1	-60	2	21	154*	7	-1	94	103	102
